In ChEMBL document CHEMBL5143661, “Efficiency of bis-amidate phosphonate prodrugs” (Bioorg Med Chem Lett, 2022):

How the values were obtained:
[1] = Induction of interferon gamma production in human Vgamma9Vdelta2 T cells pretreated with K562 cells followed by compound washout and cocultured with Vgamma9Vdelta2 T cells and measured after 60 mins by ELISA; type: functional, cell-based; settings: Vgamma9Vdelta2 T cell
In short: (§1)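 K562 cells loaded with compound over a dose range for 15, 60 or 240 min, washed, then co-cultured with human Vγ9Vδ2 T cells.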

[2] = Stability of the compound in human K562 cell lysates in lysis buffer assessed as parent compound remaining measured after 4 hrs; type: ADME, subcellular; settings: k562, 4 h
In short: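 Compound incubated 4 h in K562 cell extract, 5 mg/mL in lysis buffer; percent parent remaining determined (n=2).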

[3] = Induction of interferon gamma production in human Vgamma9Vdelta2 T cells pretreated with K562 cells followed by compound washout and cocultured with Vgamma9Vdelta2 T cells and measured after 15 mins by ELISA; type: functional, cell-based; settings: Vgamma9Vdelta2 T cell; in short: as §1
[4] = Induction of interferon gamma production in human Vgamma9Vdelta2 T cells pretreated with K562 cells followed by compound washout and cocultured with Vgamma9Vdelta2 T cells and measured after 240 mins by ELISA; type: functional, cell-based; settings: Vgamma9Vdelta2 T cell; in short: as §1
[5] = Induction of Vgamma9Vdelta2 T cell proliferation in human peripheral blood; type: functional, cell-based
K562 = test: Cytotoxicity against human K562 cells assessed as inhibition of cell growth incubated for 72 hrs; type: functional, cell-based; settings: K562, 72 h
[6] = Stability of the compound in 50% plasma (unknown origin) in PBS assessed as parent compound remaining measured after 24 hrs; type: ADME, cell-free; settings: unidentified
In short: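 Compound incubated 24 h in 50% plasma diluted in phosphate-buffered saline; percent parent remaining determined (n=2).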

## COC(=O)[C@@H](NP(=O)(CC/C=C(\C)CO)N[C@H](C(=O)OC)C(C)C)C(C)C
[1]
  EC50: 5700 nM
[2]
  Stability: 74%
[3]
  EC50: 14000 nM
[4]
  EC50: 1900 nM
[5]
  EC50: 30 nM
K562
  IC50: 10000 nM
[6]
  Stability: 86%

## CC(C)=CCCP(=O)(N[C@@H](C)C(=O)OC(C)C)N[C@@H](C)C(=O)OC(C)C
[2]
  Stability: 79%
[6]
  Stability: 90%

## CCOC(=O)[C@H](C)NP(=O)(CCC=C(C)C)N[C@@H](C)C(=O)OCC
[2]
  Stability: 31%
[6]
  Stability: 70%

## CCOC(=O)CNP(=O)(CCC=C(C)C)NCC(=O)OCC
[2]
  Stability: 86%
[6]
  Stability: 82%

## CCOC(=O)CNP(=O)(CC/C=C(\C)CO)NCC(=O)OCC
[1]
  EC50: 7200 nM
[2]
  Stability: 57%
[3]
  EC50: 23000 nM
[4]
  EC50: 1600 nM
[5]
  EC50: 43 nM
K562
  IC50: > 100000 nM
[6]
  Stability: 82%

## COC(=O)[C@@H](NP(=O)(CCC=C(C)C)N[C@H](C(=O)OC)C(C)C)C(C)C
[2]
  Stability: 85%
[6]
  Stability: 99%

## CCOC(=O)CNP(=O)(CC/C=C(\C)CO)Oc1ccccc1 (racemic)
[1]
  EC50: 230 nM
[2]
  Stability: 86%
[3]
  EC50: 1500 nM
[4]
  EC50: 51 nM
K562
  IC50: > 100000 nM

## C/C(=C\CCP(=O)(OCOC(=O)C(C)(C)C)OCOC(=O)C(C)(C)C)CO
[1]
  EC50: 30 nM
[2]
  Stability: 0%
[3]
  EC50: 43 nM
[4]
  EC50: 24 nM
K562
  IC50: > 100000 nM
